# Many of the other results were omitted from the sample, so hits are more common in it than they were.
# Lmaj promast: Leishmania major promastigote growth inhibition, primary screen; Leishmania major promastigotes, resazurin fluorescence viability; inhibition, % at 10 µM; hit rate 9% among 200,000; AID 1063, 2008; in the data active means inhibition above about 50%;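 further: promastigotes grown with compound for 44 hours at 28 °C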
# Calb FLC: C. albicans growth inhibition with fluconazole, primary screen, CaCi-2 strain, Alamar Blue fluorescence | growth inhibition, % (concentration not given with the values) | AID 1979, 2009 | hit rate 0.57% among 300,000 | C. albicans CaCi-2 + fluconazole, 48 h;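 active means growth inhibition above about 58% in most replicates, limit read from the data, passing the limit was not always enough; inconclusive means exactly half the replicates above a set limit; inactive means most replicates below a set limit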;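 further: all wells also contain fluconazole at 8 µg/ml as a sub-toxic cotreatment; 0% = median of DMSO wells and 100% = median of geldanamycin control wells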
# NALP1 yeast inh: NALP1 inflammasome inhibitors in reconstituted yeast, colorimetric, S. cerevisiae, triplicate retest | inhibition, % at 10 µM | S. cerevisiae NALP1/ASC/caspase-1 growth, X-gal OD620, 72 h | AID 2071, 2009 | hit rate 0.61% among 280,000; in the data active means inhibition mostly above about 24%, no sharp cut-off; inactive means mostly below about 32%
# PolyA inhibitor: polyadenylation inhibitors in yeast reporter cells, primary screen, luminescence, S. cerevisiae. S. cerevisiae SKY197-pL101 polyadenylation reporter, beta-gal luminescence; efflux-impaired pdr1/pdr3 knockout yeast; score 100 = 6 SD above DMSO. activity score, % at 12 µM. hit rate 0.02% among 300,000. AID 1875, 2009;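 active means lowest replicate activity score at least 50, where 100 means six control SD above control mean; inconclusive means lowest score under 50 but half or more replicates reach 50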;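 further: yeast exposed to compound for 9 h at 30 °C; higher score means more reporter readthrough which indicates perturbed polyadenylation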
# T cruzi repl: inhibitors of intracellular T. cruzi growth, primary screen, luminescence, NIH3T3 host cells; T. cruzi beta-gal in NIH3T3, 90 h; inhibition, % (concentration not given with the values); hit rate 1.4% among 300,000; AID 1885, 2009;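 active means mean inhibition across valid replicates above about 55%, limit read from the data; inconclusive means mean below that limit but half or more replicates reach it; inactive means mean below it, under half of replicates reach it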;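 further: signal also drops with host cell toxicity which is not excluded here; 0% = plate median of DMSO wells and 100% = zero luminescence signal; higher percent means less beta-gal luminescence so fewer parasites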
#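 assay system = mouse NIH/3T3 fibroblasts infected with β-gal-expressing T. cruzi Tulahuen C4 | input = 5,000 NIH/3T3 host cells per well | buffer or medium = DMEM plus 2% FBS | timing = 3 h host attachment, then at least 90 h co-culture | measured by = GalScreen luminescence, 60 min | evaluation = luminescence reflecting intracellular parasite burden, expressed as percent inhibition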
# NLRP3 yeast inh: NALP3 inflammasome inhibitors in reconstituted yeast, primary screen, luminescence, uHTS; hit rate 0.39% among 330,000; AID 2825, 2010; Yeast reconstituted NLRP3/ASC/caspase-1, beta-gal luminescence, 24 h; inhibition, % at 10 µM;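 active means inhibition of 50% or more; inactive means inhibition below 50%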;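 further: plate controls were induced DMSO wells for no effect and uninduced yeast grown without galactose for full effect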
# * hit, by the source's call; ? = inconclusive; / = no result given.
SMILES,Lmaj promast,Calb FLC,NALP1 yeast inh,PolyA inhibitor,T cruzi repl,NLRP3 yeast inh
CC(C)Cc1ccc(CN2CCC(n3nccc3NC(=O)C3CCCC3)CC2)cc1,/,2.0,0.3,-2.1,59.0*,8.0
Fc1ccccc1CNCCC(Cc1ccccc1)c1ccc2c(c1)OCO2 (stereo not given),66.0*,-67.1,50.8,-8.9,12.4,5.1
CCn1c(/C=C/c2cc[n+](C)cc2)nc2ccccc21,/,2.0,4.2,-0.4,12.8,9.9
COc1cc(C(=O)NC(C)c2cccc3ccccc23)cc(OC)c1OC (stereo not given),/,0.0,-3.1,-1.5,-7.8,14.9
Cc1cc(Cl)n2c(nc3cc(F)c(F)cc32)c1C#N,90.7*,-6.3,2.3,-64.1,79.0*,/
O=C(/C=C/c1ccc(Cl)cc1)NCc1ccco1,51.0*,5.8,35.0,10.9,5.7,30.2
CCOC(=O)Cc1csc(NC(=S)NC(=O)c2ccc(Cl)cc2)n1,-9.2,2.2,14.1,-4.3,-9.3,10.4
COCCCNC(=O)/C=C1\Sc2ccccc2N(Cc2ccccc2F)C1=O,22.0,5.4,12.3,-12.3,0.0,0.8
OC(COc1ccc(Cl)cc1)CN1CCCCC1 (stereo not given),89.2*,0.8,18.7,-4.8,3.0,-2.8
O=C(NCC1CCCO1)c1cccc(S(=O)(=O)Nc2ccc(SC(F)F)cc2)c1 (stereo not given),/,/,/,/,/,3.9
Cc1ccc(S(=O)(=O)N2CCOCC2)cc1NC(=O)CSc1nc(N)cc(N)n1,/,/,/,/,/,4.9
Cc1cccc(OCC2CCCN(Cc3nc(C4CC4)no3)C2)c1 (stereo not given),62.0*,2.0,-11.3,8.9,11.6,-17.7
CCN(CC)CCCNc1oc(-c2cccc(Cl)c2)nc1C#N,100.6*,-16.8,8.5,22.2,48.8,18.8
Cc1cc(NC(=O)c2ccc(C)c(C)c2)no1,/,7.3,3.9,17.3,-4.6,25.7
CC(C)CCNc1nnnc2c1sc1nc(N3CCOCC3)c3c(c12)CC(C)(C)SC3,57.0*,16.9,1.7,?,0.5,8.6
Cc1ccc(S(=O)(=O)NC(CC(=O)O)c2ccc(F)cc2)cc1 (stereo not given),/,-3.2,23.2,8.0,-12.3,12.3
c1ccc(NC2=NCCCCS2)cc1,-2.8,-9.6,7.3,-1.0,-1.5,17.9
O=C(NNC(=S)NC(=O)c1ccccc1)c1ccc([N+](=O)[O-])cc1,/,83.8*,17.0,2.7,-14.3,21.7
CCOC(=O)c1[nH]n(-c2ccc(Cl)cc2)c(=O)c1C,52.2*,-1.4,15.0,-1.1,-0.1,-1.5
CCOc1ccc(C(=O)c2ccc([N+](=O)[O-])cc2Cl)cc1,-1.3,35.9,10.7,-11.0,59.7*,31.5
CC(OC(=O)C1CC(=O)N(Cc2ccccc2)C1)C(=O)Nc1cccc(C#N)c1 (stereo not given),/,-4.2,-7.4,-8.0,-10.4,16.0
O=c1c(Cl)c(N2CCN(c3ccccc3)CC2)cnn1C12CC3CC(CC(C3)C1)C2,3.8,4.1,5.4,12.1,8.8,5.3
C#CCN(CC=C)C(=O)c1ccc2nc(C3CCCCC3)oc2c1,/,3.6,12.0,-8.0,2.9,20.1
Nc1[nH]n2c(=O)c3c(nc2c1N=Nc1ccc(Cl)cc1)CCCC3,79.0*,14.2,8.4,0.4,42.2,36.2
